Active and inactive are the calls of the source. The calls are words filed in the database; no cut-off is given here.
Key:
U-937 [1] = test: Cytoprotective activity against 1.5 uM etoposide-induced cell death in human U937 cells pretreated for 5 hrs measured after 24 hrs by cell flow cytometry using propidium iodide staining relative to control; assay type: functional, cell-based
Method in brief: (§1)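 U-937 suspension cells preincubated 5 h across a concentration range, then challenged with etoposide (final 1.5 µM) or rotenone (final 5 µM). Death scored 24 h later by propidium iodide staining and flow cytometry. Percent protection derived from live-cell fraction relative to vehicle-only and toxin-only controls. SDM from n = 3, each run in triplicate.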

U-937 [2] = test: Cytoprotective activity against 20 uM rotenone-induced intracellular ROS production in human U937 cells at 100 uM pretreated for 5 hrs by dihydroethidium dye reduction assay; assay type: functional, cell-based
Method in brief: (§2)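 U-937 cells exposed 5 h to a range of test concentrations or α-tocopherol (100 µM), then rotenone added (final 20 µM). After 40 min, dichlorodihydrofluorescein diacetate (peroxides) or dihydroethidium (superoxide, forming ethidium) added, and cellular fluorescence read by flow cytometry. Compared with vehicle+rotenone control. SDM from n = 3, each in triplicate.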

U-937 [3] = test: Cytoprotective activity against 20 uM rotenone-induced intracellular ROS production in human U937 cells at 100 uM pretreated for 5 hrs by 2,7-dichlorodihydrofluorescein dye reduction assay; assay type: functional, cell-based; method in brief: as §2
U-937 [4] = test: Cytoprotective activity against 5 uM rotenone-induced cell death in human U937 cells pretreated for 5 hrs measured after 24 hrs by cell flow cytometry using propidium iodide staining relative to control; assay type: functional, cell-based; method in brief: as §1
U-937 [5] = test: Cytoprotective activity against 50 uM N-methyl-N'-nitro-N-nitrosoguanidine-induced cell death in human U937 cells pretreated for 5 hrs measured after 24 hrs by cell flow cytometry using propidium iodide staining relative to control; assay type: functional, cell-based
Method in brief: (§3)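 Protection of U-937 cells against H2O2 or MNNG: 5 h preincubation with a range of concentrations before toxin addition, then viability measured after 24 h by propidium iodide staining and flow cytometry. Reported as percent protection versus vehicle-only and toxin-only control cells.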

U-937 [6] = test: Cytoprotective activity against 50 uM H2O2-induced cell death in human U937 cells pretreated for 5 hrs measured after 24 hrs by cell flow cytometry using propidium iodide staining relative to control; assay type: functional, cell-based; method in brief: as §3
U-937 [7] = test: Antiapoptotic activity in human U937 cells assessed as reduction of 1.5 uM etoposide-induced caspase-3/7 like activity pretreated for 5 hrs measured after 24 hrs relative to control; assay type: functional, cell-based
Method in brief: (§4)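 U-937 cells pretreated 5 h with Z-VAD-fmk (100 nM) or a range of test concentrations, then etoposide added (final 1.5 µM) for 24 h. Cells moved to caspase assay buffer, lysed, and given Ac-DEVD-pNA (final 200 µM). pNA release per minute read at 405 nm. DMSO 1% in all wells. Vehicle+etoposide set to 1.0, vehicle alone set to 0. Triplicate, representative of three experiments.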

U-937 [8] = test: Antiapoptotic activity in human U937 cells assessed as reduction of 1.5 uM etoposide-induced caspase-3/7 like activity at 100 nM pretreated for 5 hrs measured after 24 hrs relative to control; assay type: functional, cell-based; method in brief: as §4
Caspase-3 (Homo sapiens) = molecular target: T1, Caspase-3 (Homo sapiens) (UniProt P42574); test: Inhibition of recombinant caspase 3 activity expressed in Escherichia coli BL21 (DE3) assessed as p-nitroaniline release using Ac-DEVD-pNA substrate up to 100 uM
T1 sequence (whole entry): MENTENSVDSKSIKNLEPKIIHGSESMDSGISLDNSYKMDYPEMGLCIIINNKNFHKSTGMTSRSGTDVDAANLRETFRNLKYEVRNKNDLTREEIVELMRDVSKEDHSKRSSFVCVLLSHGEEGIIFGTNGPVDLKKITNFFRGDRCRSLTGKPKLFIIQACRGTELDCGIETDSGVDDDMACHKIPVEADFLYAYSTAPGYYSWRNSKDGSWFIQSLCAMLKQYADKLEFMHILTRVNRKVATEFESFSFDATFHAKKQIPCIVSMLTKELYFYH
Method in brief: (§5)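 Recombinant purified caspase-3, -6, -7 and -8 were run as full Michaelis-Menten curves (velocity vs substrate concentration) at several test concentrations up to 100 µM. Hydrolytic pNA release was followed from enzyme-specific tetrapeptide substrates: Ac-DEVD-pNA for caspase-3 and -7, Ac-VEID-pNA for caspase-6, Ac-IETD-pNA for caspase-8. Kinetics given as kcat/KM.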

Caspase-6 (Homo sapiens) = molecular target: T2, Caspase-6 (Homo sapiens) (UniProt P55212); test: Inhibition of recombinant caspase 6 activity expressed in Escherichia coli BL21 (DE3) assessed as p-nitroaniline release using Ac-VEID-pNA substrate up to 100 uM; method in brief: as §5
T2 sequence (whole entry): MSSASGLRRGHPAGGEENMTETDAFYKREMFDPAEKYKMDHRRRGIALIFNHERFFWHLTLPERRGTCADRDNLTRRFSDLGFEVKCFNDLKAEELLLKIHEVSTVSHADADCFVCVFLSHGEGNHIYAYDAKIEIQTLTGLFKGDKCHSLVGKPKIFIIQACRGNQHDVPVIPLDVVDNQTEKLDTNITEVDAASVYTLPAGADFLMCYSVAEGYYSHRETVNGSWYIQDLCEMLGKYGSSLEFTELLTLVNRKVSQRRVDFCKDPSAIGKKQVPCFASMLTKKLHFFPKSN

Caspase-7 (Homo sapiens) = molecular target: T3, Caspase-7 (Homo sapiens) (UniProt P55210); test: Inhibition of recombinant caspase 7 activity expressed in Escherichia coli BL21 (DE3) assessed as p-nitroaniline release using Ac-DEVD-pNA substrate up to 100 uM; method in brief: as §5
T3 sequence (whole entry): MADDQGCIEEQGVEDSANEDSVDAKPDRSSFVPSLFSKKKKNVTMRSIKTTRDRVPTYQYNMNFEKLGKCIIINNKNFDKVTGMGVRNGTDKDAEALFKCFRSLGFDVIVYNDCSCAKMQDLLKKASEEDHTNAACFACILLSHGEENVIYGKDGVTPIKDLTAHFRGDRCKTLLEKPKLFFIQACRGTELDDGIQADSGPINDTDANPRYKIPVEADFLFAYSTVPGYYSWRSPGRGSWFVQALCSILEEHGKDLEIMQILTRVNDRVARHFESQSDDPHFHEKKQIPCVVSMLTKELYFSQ

Caspase-8 (Homo sapiens) = Caspase-8 (Homo sapiens) (UniProt Q14790); test: Inhibition of recombinant caspase 8 activity expressed in Escherichia coli BL21 (DE3) assessed as p-nitroaniline release using Ac-IETD-pNA substrate up to 100 uM; method in brief: as §5
Caspase-8 (Homo sapiens), sequence (Q14790 217-374 limits assumed): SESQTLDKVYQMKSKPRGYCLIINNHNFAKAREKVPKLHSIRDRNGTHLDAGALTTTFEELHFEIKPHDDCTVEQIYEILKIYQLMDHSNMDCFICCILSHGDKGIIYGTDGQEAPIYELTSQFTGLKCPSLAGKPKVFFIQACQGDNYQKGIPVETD
Caspase-8 (Homo sapiens), sequence (Q14790 385-479 limits assumed): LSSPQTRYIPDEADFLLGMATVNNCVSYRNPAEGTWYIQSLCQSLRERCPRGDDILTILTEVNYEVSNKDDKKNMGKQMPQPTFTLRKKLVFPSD

In the case of `C=C1C=C(CCC(=O)OC)C(=O)OC1CCCCC` (centres undefined), the Activity (U-937 [1]) is reported as “inactive”.
In the case of `C=C1C=CC(=O)OC1CCCCC` (centres undefined), the Activity (U-937 [1]) is reported as “inactive”.
In the case of `C=C1C=C(CCC(=O)O)C(=O)OC1/C=C/C=CC` (centres undefined), the Activity (U-937 [1]) is reported as “Active”.
For `C=C1C=CC(=O)OC1/C=C/CCC` (centres undefined), the Activity (U-937 [1]) was “inactive”.
In the case of `Cc1c(C)c2c(c(C)c1O)CC[C@@](C)(CCC[C@H](C)CCC[C@H](C)CCCC(C)C)O2`, the Activity (U-937 [2]) is reported as “Active” and the Activity (U-937 [3]) is reported as “Active”.
For `C=C1C=C(CCC(=O)OC)C(=O)OC1/C=C/C=C/C` (centres undefined), the Activity (U-937 [1]) was “inactive”.
For `C=C1C=CC(=O)OC1/C=C/C=C/C` (centres undefined), the Activity (U-937 [1]) was “inactive”.
In the case of `C=C1C=C(CCC(=O)O)C(=O)OC1/C=C/C=C/C` (centres undefined), the Activity (U-937 [2]) is reported as “inactive”, the Activity (U-937 [4]) is reported as “Dose-dependent effect” and the Activity (U-937 [5]) is reported as “Dose-dependent effect”. The Activity (U-937 [6]) was “inactive”, the Activity (U-937 [7]) was “Active” and the Activity (U-937 [8]) was “inactive”. For the same compound, the Activity (Caspase-3 (Homo sapiens)) was “inactive”, the Activity (Caspase-6 (Homo sapiens)) was “inactive” and the Activity (Caspase-7 (Homo sapiens)) was “inactive”. The Activity (Caspase-8 (Homo sapiens)) was “inactive” and the Activity (U-937 [3]) was “inactive”.

Source: ChEMBL document CHEMBL1139347, “Total synthesis and cytoprotective properties of dykellic acid” (J Med Chem, 2009)
